In ChEMBL document CHEMBL4689842, “EUbOPEN Chemogenomics Library wave 1” (2021):

System: U2OS
Experiment: Multiplex assay against U2OS
Assay type: toxicity, cell-based
Conditions: human
In short: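 Per cents of healthy-nucleus cells form the tubulin, mitochondrial-mass and membrane-permeability phenotype values. Live cells were stained at seeding with Hoechst33342, BioTracker Green Microtubule Cytoskeleton Dye, MitoTracker Red and Annexin V Alexa Fluor 680. After compound addition they were imaged on a CQ1 microscope at 37°C and 5% CO2, and CellPathfinder machine-learning gating split them into Hoechst high-intensity objects or normal cells, normal cells into healthy, pyknosed or fragmented nuclei, and pyknosed cells into mitotic or apoptotic.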

[1] = 12 h, 1 µM, compound concentration 1 uM, replicate 1
[2] = 12 h, 1 µM, compound concentration 1 uM, replicate 2
[3] = 12 h, 10 µM, compound concentration 10 uM, replicate 1
[4] = 12 h, 10 µM, compound concentration 10 uM, replicate 2
[5] = 24 h, 1 µM, compound concentration 1 uM, replicate 1
[6] = 24 h, 1 µM, compound concentration 1 uM, replicate 2
[7] = 24 h, 10 µM, compound concentration 10 uM, replicate 1
[8] = 24 h, 10 µM, compound concentration 10 uM, replicate 2

O=C(Nc1cccnn1)N1CCC(=Cc2cccc(Oc3ccc(C(F)(F)F)cn3)c2)CC1
Population Apoptotic (%) [1]: 36% | Population Fragmented Nuclei (%) [1]: 1% | Population Healthy Nuclei (%) [1]: 87% | Population Hoechst High Intensity Objects (%) [1]: 3% | Population Membrane Permeable-Phenotype (%) [1]: 33% | Population Mitochondria Different-Phenotype (%) [1]: 5% | Population Mitotic Cells (%) [1]: 63% | Population Normal (%) [1]: 96% | Population Pyknosed Nuclei (%) [1]: 10% | Population Tubulin-Different-Phenotype (%) [1]: 26% | Total Cell Count [1]: 187 | Population Apoptotic (%) [2]: 14% | Population Fragmented Nuclei (%) [2]: 13% | Population Healthy Nuclei (%) [2]: 78% | Population Hoechst High Intensity Objects (%) [2]: 16% | Population Membrane Permeable-Phenotype (%) [2]: 30% | Population Mitochondria Different-Phenotype (%) [2]: 24% | Population Mitotic Cells (%) [2]: 85% | Population Normal (%) [2]: 83% | Population Pyknosed Nuclei (%) [2]: 7% | Population Tubulin-Different-Phenotype (%) [2]: 18% | Total Cell Count [2]: 101 | Population Apoptotic (%) [3]: 83% | Population Fragmented Nuclei (%) [3]: 4% | Population Healthy Nuclei (%) [3]: 92% | Population Hoechst High Intensity Objects (%) [3]: 3% | Population Membrane Permeable-Phenotype (%) [3]: 8% | Population Mitochondria Different-Phenotype (%) [3]: 22% | Population Mitotic Cells (%) [3]: 16% | Population Normal (%) [3]: 96% | Population Pyknosed Nuclei (%) [3]: 3% | Population Tubulin-Different-Phenotype (%) [3]: 22% | Total Cell Count [3]: 311 | Population Apoptotic (%) [4]: 0% | Population Fragmented Nuclei (%) [4]: 8% | Population Healthy Nuclei (%) [4]: 91% | Population Hoechst High Intensity Objects (%) [4]: 15% | Population Membrane Permeable-Phenotype (%) [4]: 12% | Population Mitochondria Different-Phenotype (%) [4]: 24% | Population Mitotic Cells (%) [4]: 0% | Population Normal (%) [4]: 84% | Population Pyknosed Nuclei (%) [4]: 0% | Population Tubulin-Different-Phenotype (%) [4]: 16% | Total Cell Count [4]: 336 | Population Apoptotic (%) [5]: 18% | Population Fragmented Nuclei (%) [5]: 2% | Population Healthy Nuclei (%) [5]: 83% | Population Hoechst High Intensity Objects (%) [5]: 2% | Population Membrane Permeable-Phenotype (%) [5]: 21% | Population Mitochondria Different-Phenotype (%) [5]: 11% | Population Mitotic Cells (%) [5]: 81% | Population Normal (%) [5]: 97% | Population Pyknosed Nuclei (%) [5]: 14% | Population Tubulin-Different-Phenotype (%) [5]: 17% | Total Cell Count [5]: 250 | Population Apoptotic (%) [6]: 27% | Population Fragmented Nuclei (%) [6]: 10% | Population Healthy Nuclei (%) [6]: 79% | Population Hoechst High Intensity Objects (%) [6]: 14% | Population Membrane Permeable-Phenotype (%) [6]: 19% | Population Mitochondria Different-Phenotype (%) [6]: 22% | Population Mitotic Cells (%) [6]: 72% | Population Normal (%) [6]: 85% | Population Pyknosed Nuclei (%) [6]: 10% | Population Tubulin-Different-Phenotype (%) [6]: 11% | Total Cell Count [6]: 114 | Population Apoptotic (%) [7]: 33% | Population Fragmented Nuclei (%) [7]: 2% | Population Healthy Nuclei (%) [7]: 95% | Population Hoechst High Intensity Objects (%) [7]: 3% | Population Membrane Permeable-Phenotype (%) [7]: 5% | Population Mitochondria Different-Phenotype (%) [7]: 20% | Population Mitotic Cells (%) [7]: 66% | Population Normal (%) [7]: 96% | Population Pyknosed Nuclei (%) [7]: 2% | Population Tubulin-Different-Phenotype (%) [7]: 26% | Total Cell Count [7]: 221 | Population Apoptotic (%) [8]: 83% | Population Fragmented Nuclei (%) [8]: 4% | Population Healthy Nuclei (%) [8]: 89% | Population Hoechst High Intensity Objects (%) [8]: 7% | Population Membrane Permeable-Phenotype (%) [8]: 8% | Population Mitochondria Different-Phenotype (%) [8]: 31% | Population Mitotic Cells (%) [8]: 16% | Population Normal (%) [8]: 92% | Population Pyknosed Nuclei (%) [8]: 5% | Population Tubulin-Different-Phenotype (%) [8]: 14% | Total Cell Count [8]: 231
